Hits are enriched below; roughly 2.6% of the tested compounds scored in any of these assays.
EP2 modulator: modulates human prostaglandin E2 receptor EP2 signaling. P43116. EP2-expressing cells, cAMP HTRF FRET, PGE2 co-stimulation. induction, % at 25 µM. 260,000 tested, 0.83% active. AID 940;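 active means compounds whose cAMP rise, as percent of the full-agonist control response, exceeds 60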;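 further: rat C6 glioma line stably carrying human EP2 under a CMV promoter; the protocol text gives 20 µM as final concentration; 100% = response of wells given 1 µM PGE2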
MC4R ag barr: activates human MC4R beta-arrestin recruitment. P32245. U2OS MC4R beta-arrestin complementation, luminescence; percent of melanotan II response, DMSO zero. activation, % at 8.9 µM. 360,000 tested, 0.98% active;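 active means activation above a per-plate cutoff, the mean activation of sample wells on that plate plus 3 SD, cut at about 8% in these data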
Target sequence (P32245 whole entry, looked up): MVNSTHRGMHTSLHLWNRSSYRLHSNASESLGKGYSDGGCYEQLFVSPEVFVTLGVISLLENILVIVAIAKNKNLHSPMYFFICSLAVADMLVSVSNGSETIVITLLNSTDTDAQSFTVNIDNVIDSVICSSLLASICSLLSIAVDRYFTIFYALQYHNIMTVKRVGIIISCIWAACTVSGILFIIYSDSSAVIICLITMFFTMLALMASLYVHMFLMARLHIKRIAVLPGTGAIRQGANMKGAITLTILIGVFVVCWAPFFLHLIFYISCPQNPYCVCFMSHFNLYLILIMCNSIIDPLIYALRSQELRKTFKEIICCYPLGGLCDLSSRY
T cell modulator: modulates CD8 T cell binding to vesicles; AID 2052; 330,000 tested, 0.068% active; response (vesicle binding), % at 7 µM; 2C CD8+ T cell-vesicle binding, flow cytometry; stronger effect = lower value;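 active means response, share of CD8 T cells binding vesicles, and their 90th percentile fluorescence all below set limits, cut at about 80% in these data, passing the limit was not always enough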;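 further: values below 100% mean blocked vesicle binding to the CD8+ T cells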
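material = purified 2C TCR transgenic mouse naive CD8+ T cells | controls = Unloaded micro-vesicles (low), QL9 vesicles with 0.7% DMSO (high) | detection = cytometric PE anti-B7-1 and Alexa647 anti-CD8 signals after 1% paraformaldehyde fixation | incubation = binding step 1.5 h, 37 °C, antibody labelling 20 min, ice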
PGE2 EP2 inh: EP2 receptor (human) inhibition. P43116. C6 glioma cells expressing human EP2, cAMP TR-FRET; cells stimulated with saturating PGE2. inhibition, % at 25 µM. 260,000 tested, 0.52% active;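 active means percent inhibition above 40 after rounding to a whole number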;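 further: rat C6 glioma host cells with rolipram phosphodiesterase inhibitor present; the protocol text gives 20 µM as final concentration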
MC4R antag cAMP: antagonists of human melanocortin 4 receptor (MC4R) | P32245 | MC4R-expressing cells, MTII-stimulated cAMP, LANCE TR-FRET | inhibition, % at 6.5 µM | 360,000 tested, 0.48% active | AID 540295;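 active means inhibition above its plate's cutoff, the mean of tested wells on that plate plus 3 SD, cut at about 29% in these data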;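 further: 0% = Melanotan II alone and 100% = Melanotan II plus saturating MCL0020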
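Assay system: human MC4R-expressing U2OS cells; reagent: Melanotan II stimulation of cells; dosing: 6.5 µM single dose; timing: compound 30 min, challenge 1 h, detection 1 h; signal: TR-FRET cAMP assay; replicates: one well per compound, no replicates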
Granule exo inh: lytic granule exocytosis inhibition. 360,000 tested, 0.66% active. TALL-104 LAMP-1 surface exposure, flow cytometry; cells stimulated with thapsigargin and PMA. inhibition, % at 10 µM. AID 651702;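 active means inhibition above about 55%, limit read from the data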
U2OS cAMP counter: U2OS forskolin cAMP inhibition counter-screen | parental U2OS, LANCE TR-FRET | AID 602193 | shares compounds with MC4R antag cAMP | inhibition, % at 6.5 µM | 1,600 tested, 26% active;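 active means mean inhibition over triplicates above the low-control well mean plus 3 SD, set per campaign, cut at about 13% in these data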;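 further: signal is single emission at 671 nm which falls as cellular cAMP rises; 0% = forskolin-stimulated wells and 100% = buffer without forskolin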
MC4R antag conf: human MC4R cAMP antagonism confirmation. shares compounds with MC4R antag cAMP. 1,600 tested, 27% active. inhibition, % at 6.5 µM. MC4R-expressing cells, MTII-stimulated cAMP, TR-FRET; in the data active means inhibition above about 29%;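 further: 0% = agonist stimulated wells alone and 100% = agonist stimulated wells plus saturating reference antagonist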
An asterisk follows results filed as active; i = inactive; u = inconclusive; x = not tested or not shown.

SMILES	EP2 modulator	MC4R ag barr	T cell modulator	PGE2 EP2 inh	MC4R antag cAMP	Granule exo inh	U2OS cAMP counter	MC4R antag conf
Cc1cc(SCC(=O)N/N=C/c2ccco2)nc2ccccc12	-23	1	170	6	29*	-2	-3	-6
O=C(CS(=O)(=O)c1ccccc1)Nc1nnc(C(F)(F)F)s1	x	-2	156	x	32*	-6	-1	-9
O=C(CSc1n[nH]c(-c2ccccc2O)n1)N1CCOCC1	16	5	297	8	30*	-2	1	-5
O=C(CC1C(=O)NCCN1CC1CCCCC1)NCc1cccc(F)c1F (stereo not drawn)	15	3	189	8	30*	-1	0	-1
Cc1ccc(Sc2cnc(N)nc2C)cc1	-12	4	519	5	37*	-6	-2	-7
COc1ccc(CNC(=O)C(c2ccncc2)N(C(=O)Cc2cccs2)c2ccccc2)cc1 (stereo not drawn)	-4	-1	x	8	-1	-1	x	x
COc1ccc(NC(=O)/C(Cl)=C(/Cl)S(=O)Cc2ccc(Cl)cc2)cn1 (stereo not drawn)	-71	-7	x	16	76*	23	11	54*
O=C(CCC(=O)N1CCCc2ccccc21)N1CCN(S(=O)(=O)c2ccccc2)CC1	-14	-1	162	10	7	1	x	x
O=C(CC1C(=O)NCCN1Cc1ccc(-c2ccccc2)cc1)NCCCn1ccnc1 (stereo not drawn)	4	1	401	6	31*	1	-14	-24
Cc1ccc(NC(=O)CCNC(=O)C2OC3OC(C)(C)OC3C3OC(C)(C)OC23)cc1 (stereo not drawn)	-27	x	x	5	x	x	x	x
CC(=O)n1cc(N(C(=O)CCl)c2ccc(C)cc2)c2ccccc21	9	17*	195	12	46*	-1	-21	45*
COC(=O)c1ccccc1NC(=O)C(CCS(C)(=O)=O)NC(C)=O (stereo not drawn)	11	-1	272	11	-4	0	x	x
COC(=O)COc1cccc(NC(=O)C(c2ccccc2)c2ccccc2)c1	x	2	195	x	29*	10	7	15
CC(c1ccco1)N(C(=O)c1ccccc1NS(=O)(=O)c1cccc([N+](=O)[O-])c1)c1ccccn1 (stereo not drawn)	21	-1	194	13	30*	-2	-1	-1
COc1ccc(S(=O)(=O)NCc2ccc(C)cc2)cc1	13	0	306	7	1	-1	x	x
Cc1ccccc1C(=O)NNC(=O)CCc1ccccc1	20	2	179	7	32*	6	-2	-3
O=C(COc1cccc(NC(=O)c2ccccc2)c1)c1ccccc1	-85	0	227	2	-8	-6	x	x
O=C(O)c1cc(-c2cccs2)nc2ccc(Br)cc12	x	-2	181	x	111*	2	98*	153*
CCN1CCc2c(sc(NC(=O)c3ccc4ccccc4c3)c2C(N)=O)C1	x	-3	283	x	3	48	x	x
CCN(CC)c1ccc2c(c1)oc(=O)c1c(Cl)cc(=O)oc12	-9	-2	0	14	30*	41	7	19
Cc1ccc(NC(=S)N2CCC(C(N)=O)(N3CCCCC3)CC2)c(C)c1	11	-1	237	6	-3	0	x	x
CC(C)(C)NC(=O)C(c1ccc(-c2ccccc2)cc1)n1c(=O)c(-c2ccco2)nc2ccccc21 (stereo not drawn)	x	x	x	x	x	2	x	x
COCCNC(=O)COC(=O)c1cc(-c2ccc(OC)cc2)nc2ccccc12	-43	-2	260	0	12	-2	x	x
CC(CCc1ccccc1)NC(=O)COC(=O)c1ccc(S(C)(=O)=O)c([N+](=O)[O-])c1 (stereo not drawn)	-98	-3	339	14	70*	27	32*	55*
CC(=O)Oc1ccc2nc(-c3ccc(Br)o3)oc(=O)c2c1	x	1	247	x	32*	4	6	36*
SMILES	EP2 modulator	MC4R ag barr	T cell modulator	PGE2 EP2 inh	MC4R antag cAMP	Granule exo inh	U2OS cAMP counter	MC4R antag conf
Cc1noc(C)c1COC(=O)/C=C/c1ccc(Cl)cc1	-34	2	i	3	31*	2	2	9
Cc1nnc(SC(C)C(=O)NC2CCCc3ccccc32)n1-c1ccccc1 (stereo not drawn)	14	-2	348	7	4	0	x	x
NC1=NC[C@@H](Cc2ccc(O)cc2)N1CCC12CC3CC(CC(C3)C1)C2	x	4	178	14	10	0	x	x
CSc1ccccc1NC(=O)Nc1cccc(Cl)c1C	-6	3	682	2	-7	-3	x	x
COc1cc(NC(=O)c2ccc(N)nc2)cc(C(=O)Nc2cccc(C(F)(F)F)c2)c1	6	-1	194	33	13	-11	x	x
O=C(CS(=O)(=O)c1ccccc1)N1CCN(c2ccccc2)CC1	x	-1	222	x	-5	-2	x	x
COc1ccc(N2CCN(CC(O)COc3ccc(C)cc3C)CC2)cc1 (stereo not drawn)	x	1	303	x	1	-8	x	x
Cc1c(NC(=S)N/C(=N/S(=O)(=O)c2ccccc2)c2ccccc2)c(=O)n(-c2ccccc2)n1C	-16	0	104	11	30*	1	-1	-1
COc1cccc(CN2CCN(Cc3cc(OC)c(OC)c(OC)c3)CC2)c1OC	x	-1	145	x	0	0	x	x
O=[N+]([O-])c1ccc(N2CCOCC2)cn1	11	1	173	15	4	1	x	x
COC(=O)c1c(NC(=O)COC(=O)c2ccc(Cl)cc2[N+](=O)[O-])sc2c1CCCCC2	6	-1	272	9	31*	3	6	22
O=C(c1c(F)cccc1F)N1CCC(n2nnc3cc(C(F)(F)F)ccc32)CC1	-21	0	267	6	31*	1	-1	-2
COc1cccc(/C=C/C2=CC(C)(C)NC(=S)N2)c1	-89	-2	286	7	29*	-4	-3	-10
CCc1nnc(NC(=O)c2nc(S(=O)(=O)Cc3ccc(C)cc3)ncc2Cl)s1	x	-6	319	x	31*	11	23*	39*
Cc1ccccc1N(CC(=O)NC1CCCCC1)C(=O)CNC(=O)c1cccs1	-3	2	192	8	30*	-11	-17	-33
O=C(NCc1ccccc1)c1nc(S(=O)(=O)Cc2ccccc2)ncc1Cl	x	-4	549	x	48*	44	34*	60*
CCc1nnc(NC(=O)c2nc(S(=O)(=O)Cc3cccc(C)c3)ncc2Cl)s1	x	0	213	x	39*	u	20*	32*
